{"source": "ChEMBL document CHEMBL3085690", "about": "“Naturally occurring antimicrobial peptide OH-CATH30 selectively regulates the innate immune response to protect against sepsis” (J Med Chem, 2013)", "key": {"BMDM [1]": {"test_system": "BMDM", "experiment": "Induction of CXCL11 mRNA up-regulation in mouse BMDM at 20 ug/ml after 3 hrs by qRT-PCR analysis", "type": "functional", "procedure,_shortened": "(§1)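 Murine BMDMs stimulated with peptide, then target mRNA quantified by qRT-PCR. Expression normalized to GAPDH, with untreated cells set to 1.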"}, "BMDM [2]": {"test_system": "BMDM", "experiment": "Induction of CXCL5 mRNA up-regulation in mouse BMDM at 20 ug/ml after 3 hrs by qRT-PCR analysis", "type": "functional", "procedure,_shortened": "as §1"}, "BMDM [3]": {"test_system": "BMDM", "experiment": "Induction of CXCL2 mRNA up-regulation in mouse BMDM at 20 ug/ml after 3 hrs by qRT-PCR analysis", "type": "functional", "procedure,_shortened": "as §1"}, "BMDM [4]": {"test_system": "BMDM", "experiment": "Increase of IL-10 protein level in mouse BMDM at 20 ug/ml after 18 hrs by ELISA", "type": "functional", "procedure,_shortened": "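Bone marrow-derived macrophages (RPMI 1640, 10% FCS, 20% L929-conditioned medium) stimulated with peptide for 18 h. Cytokines and chemokines in culture supernatant quantified by sandwich ELISA. Mean ± SD from three independent experiments, unpaired t test.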"}, "BMDM [5]": {"test_system": "BMDM", "experiment": "Induction of CCL3 mRNA up-regulation in mouse BMDM at 20 ug/ml after 3 hrs by qRT-PCR analysis", "type": "functional", "procedure,_shortened": "as §1"}, "[6]": {"experiment": "Half life in Kunming mouse at 10 mg/kg, ip", "type": "ADME, organism-based", "set-up": "dose 10 mg/kg, route intraperitoneal", "details": "in vivo"}, "Mus musculus [7]": {"test_system": "Mus musculus", "experiment": "Stimulation of innate immune response in Kunming mouse infected with Pseudomonas aeruginosa ATCC 27853 assessed as reduction of bacterial burden in peritoneal lavage by measuring survival rate at 10 mg/kg, ip administered 5 hrs before bacterial infection measured up to 7 days", "type": "functional, organism-based", "set-up": "dose 10 mg/kg", "procedure,_shortened": "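Peptide at 10 mg/kg ip was given 5 h before ip challenge with E. coli 25922 (2.5 × 10^8 CFU), P. aeruginosa 27853 (8 × 10^7 CFU) or S. aureus 25923 (2 × 10^8 CFU) per mouse. Viable bacteria were counted in peritoneal lavage collected in 2 mL of cold saline (n = 7, 6 and 8 respectively; unpaired t test). Survival was recorded for up to 7 days.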"}, "Mus musculus [8]": {"test_system": "Mus musculus", "experiment": "Stimulation of innate immune response in Kunming mouse assessed as protection against Pseudomonas aeruginosa ATCC 27853-induced mortality by measuring survival rate at 10 mg/kg, ip administered 5 hrs before bacterial infection measured up to 7 days", "type": "functional", "details": "route intraperitoneal", "procedure,_shortened": "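Female Kunming mice (18−22 g) received a single ip dose in sterile saline 5 h before ip challenge with P. aeruginosa 27853 (8 × 10^7 CFU/mouse; n = 8) or S. aureus 25923 (2 × 10^8 CFU/mouse; n = 10). Mice were checked every 6 h for up to 7 days, with a humane end point. Curves were compared by log-rank test.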"}, "Mus musculus [9]": {"species": "Mus musculus", "experiment": "Activation of JNK in mouse BMDM assessed as phosphorylation at 10 ug/ml by Western blotting", "procedure,_shortened": "(§2)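 BMDMs cultured in RPMI 1640 with 10% FCS and 20% L929-conditioned medium. Lysates separated by 10% SDS-PAGE, blotted to PVDF and blocked in 5% BSA. Probed for phospho-JNK/JNK or phospho-p38/p38, then HRP goat anti-rabbit IgG, chemiluminescence read-out.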"}, "[10]": {"biological_target": "MAP kinase p38 (Homo sapiens) (UniProt O15264+Q15759+Q16539+P53778)", "experiment": "Activation of p38 kinase in mouse BMDM assessed as phosphorylation at 10 ug/ml by Western blotting", "type": "protein assay", "details": "TDE = time-dependent effect, target entry is the homologue from another species", "procedure,_shortened": "as §2"}, "[11]": {"experiment": "Increase of CXCL2 production in mouse BMDM after 6 hrs by ELISA in presence of MEK1/2 inhibitor U0126", "type": "functional"}, "BMDM [12]": {"test_system": "BMDM", "experiment": "Increase of CXCL2 production in mouse BMDM after 6 hrs by ELISA in presence of KN-62", "type": "functional"}, "RAW264.7 [13]": {"test_system": "RAW264.7", "experiment": "Downregulation of TLR4/MD2 complex in plasma membrane in mouse RAW264.7 cells relative to LPS", "type": "functional", "procedure,_shortened": "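RAW 264.7 cells in DMEM with 10% FCS, exposed 30 min to peptide (20 μg/mL) or LPS (1 μg/mL). Washed in ice-cold PBS, stained with PE anti-mouse TLR4/MD2 (2 μg/mL) for 30 min on ice. Surface complex measured by flow cytometry.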"}, "RAW264.7 [14]": {"test_system": "RAW264.7", "experiment": "Inhibition of LPS-induced IL-6 production in mouse RAW264.7 cells 2 to 50 ug/ml after 6 hrs by ELISA", "type": "functional, cell-based"}, "Mus musculus [15]": {"test_system": "Mus musculus", "experiment": "Stimulation of innate immune response in clodronate liposomes treated Kunming mouse monocytes depletion model assessed as recruitment of neutrophils at 10 mg/kg, ip", "type": "functional, organism-based", "set-up": "dose 10 mg/kg"}, "Mus musculus [16]": {"test_system": "Mus musculus", "experiment": "Stimulation of innate immune response in Kunming mouse assessed as increase of neutrophils in peritoneal lavage at 10 mg/kg, ip after 5 hrs", "type": "functional, organism-based", "set-up": "dose 10 mg/kg", "procedure,_shortened": "(§3)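 Female Kunming mice were given peptide ip at 10 mg/kg. At 5 h, peritoneal cells were recovered by lavage with 2 mL PBS and counted. Cells were stained with anti-F4/80-PE and GR1-FITC for 30 min at room temperature and typed by flow cytometry: neutrophils GR1+/F4/80−, resident monocytes/macrophages GR1−/F4/80+, inflammatory monocytes GR1+/F4/80+. Data are mean ± SD from three mice, unpaired t test.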"}, "Mus musculus [17]": {"test_system": "Mus musculus", "experiment": "Stimulation of innate immune response in Kunming mouse assessed as increase of monocytes/macrophages in peritoneal lavage at 10 mg/kg, ip after 5 hrs", "type": "functional, organism-based", "set-up": "dose 10 mg/kg", "procedure,_shortened": "as §3"}, "Mus musculus [18]": {"test_system": "Mus musculus", "experiment": "Stimulation of innate immune response in Kunming mouse infected with Pseudomonas aeruginosa ATCC 27853 assessed as effect on CXCL2 production in peritoneal lavage at 10 mg/kg, ip after 3 hrs by ELISA", "type": "functional, organism-based", "set-up": "dose 10 mg/kg", "procedure,_shortened": "(§4)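 Mice were pretreated ip with peptide at 10 mg/kg 5 h before ip challenge with P. aeruginosa 27853 at 8 × 10^7 CFU/mouse. CCL2 and CXCL2 were measured in peritoneal lavage collected 3 h after inoculation. TNF-α and IL-6 were measured in serum collected 5 h after inoculation. All were read by ELISA; data are mean ± SD from four mice, unpaired t test.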"}, "Mus musculus [19]": {"test_system": "Mus musculus", "experiment": "Stimulation of innate immune response in Kunming mouse infected with Pseudomonas aeruginosa ATCC 27853 assessed as effect on CCL2 production in peritoneal lavage at 10 mg/kg, ip after 3 hrs by ELISA", "type": "functional, organism-based", "set-up": "dose 10 mg/kg", "procedure,_shortened": "as §4"}, "Mus musculus [20]": {"test_system": "Mus musculus", "experiment": "Stimulation of innate immune response in Kunming mouse assessed as increase of IL-6 level in peritoneal lavage at 10 mg/kg, ip after 5 hrs", "type": "functional, organism-based", "set-up": "dose 10 mg/kg", "procedure,_shortened": "(§5)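 Female Kunming mice (18−22 g) received a single ip injection of peptide at 10 mg/kg in sterile saline. Peritoneal lavage was collected in 2 mL of cold sterile saline 5 h later, and cytokines and chemokines were measured by ELISA. Data are mean ± SD from four mice, compared by unpaired t test.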"}, "Mus musculus [21]": {"test_system": "Mus musculus", "experiment": "Stimulation of innate immune response in Kunming mouse assessed as increase of TNFalpha level in peritoneal lavage at 10 mg/kg, ip after 5 hrs", "type": "functional, organism-based", "set-up": "dose 10 mg/kg", "procedure,_shortened": "as §5"}, "Mus musculus [22]": {"test_system": "Mus musculus", "experiment": "Stimulation of innate immune response in Kunming mouse assessed as increase of IL-1Ra level in peritoneal lavage at 10 mg/kg, ip after 5 hrs", "type": "functional, organism-based", "set-up": "dose 10 mg/kg", "procedure,_shortened": "as §5"}, "RAW264.7 [23]": {"test_system": "RAW264.7", "experiment": "Induction of H2O2 production in mouse RAW264.7 cells", "type": "functional, cell-based"}, "[24]": {"experiment": "Induction of IL-1beta mRNA up-regulation in mouse BMDM at 20 ug/ml after 3 hrs by qRT-PCR analysis relative to control", "type": "functional", "procedure,_shortened": "as §1"}}, "note": "The source made the active and inactive calls. No cut-off for these calls is given here. Peptide text beside a SMILES is read from it."}
{"smiles": "CC[C@H](C)[C@H](NC(=O)[C@@H](NC(=O)[C@H](CCCNC(=N)N)NC(=O)[C@@H]1CCCN1C(=O)[C@H](CCCCN)NC(=O)[C@H](CCCCN)NC(=O)[C@H](Cc1ccccc1)NC(=O)[C@H](Cc1ccccc1)NC(=O)[C@H](CCCCN)NC(=O)[C@H](CCCCN)NC(=O)[C@H](C)NC(=O)[C@H](CCCNC(=N)N)NC(=O)[C@H](CCCCN)NC(=O)[C@H](CCCCN)NC(=O)[C@@H](NC(=O)[C@H](CO)NC(=O)[C@H](CC(N)=O)NC(=O)[C@H](CCCCN)NC(=O)[C@H](CC(C)C)NC(=O)[C@H](CCCCN)NC(=O)[C@H](CCCCN)NC(=O)[C@H](Cc1ccccc1)NC(=O)[C@H](Cc1ccccc1)NC(=O)[C@@H](N)CCCCN)C(C)C)C(C)C)C(=O)NCC(=O)N[C@H](C(=O)N[C@@H](CO)C(=O)N[C@H](C(=O)N1CCC[C@H]1C(=O)N[C@@H](Cc1ccccc1)C(=O)O)[C@@H](C)CC)C(C)C", "note": "(H-KFFKKLKNSVKKRAKKFFKKPRVIGVSIPF-OH)", "values": [{"measurement": "Activity", "setting": "BMDM [1]", "result": "Active"}, {"measurement": "Activity", "setting": "BMDM [2]", "result": "Active"}, {"measurement": "Activity", "setting": "BMDM [3]", "result": "Active"}, {"measurement": "Activity", "setting": "BMDM [4]", "result": "Active"}, {"measurement": "Activity", "setting": "BMDM [5]", "result": "Active"}, {"measurement": "half-life", "setting": "[6]", "result": "< 1", "unit": "h"}, {"measurement": "Activity", "setting": "Mus musculus [7]", "result": "Active"}, {"measurement": "survival at 10 mg/kg", "setting": "Mus musculus [8]", "result": "> 85", "unit": "%"}, {"measurement": "Activity", "setting": "Mus musculus [9]", "result": "Active"}, {"measurement": "Activity", "setting": "[10]", "result": "tde"}, {"measurement": "Activity", "setting": "[11]", "result": 979.6, "unit": "pg/mL"}, {"measurement": "Activity", "setting": "BMDM [12]", "result": "Active"}, {"measurement": "Activity", "setting": "RAW264.7 [13]", "result": 20, "unit": "%"}, {"measurement": "inhibition", "setting": "RAW264.7 [14]", "result": "Active"}, {"measurement": "Activity", "setting": "Mus musculus [15]", "result": "inactive"}, {"measurement": "Activity", "setting": "Mus musculus [16]", "result": "Active"}, {"measurement": "Activity", "setting": "Mus musculus [17]", "result": "Active"}, {"measurement": "Activity", "setting": "Mus musculus [18]", "result": "Active"}, {"measurement": "Activity", "setting": "Mus musculus [19]", "result": "Active"}, {"measurement": "Activity", "setting": "Mus musculus [20]", "result": "inactive"}, {"measurement": "Activity", "setting": "Mus musculus [21]", "result": "inactive"}, {"measurement": "Activity", "setting": "Mus musculus [22]", "result": "Active"}, {"measurement": "Activity", "setting": "RAW264.7 [23]", "result": "inactive"}, {"measurement": "fold change (FC)", "setting": "[24]", "result": 2.5}]}
